Assays:
Rattus norvegicus [1] = assay: Anticonvulsant activity administered orally to rat for protective index of subcutaneous metrazol test; assay type: functional
Mus musculus [2] = assay: Anticonvulsant activity administered intra peritoneally to mouse for protective index of subcutaneous metrazol test; assay type: functional
Rattus norvegicus [3] = assay: Anticonvulsant activity administered orally to rat at subcutaneous metrazol test; assay type: functional
Mus musculus [4] = assay: Anticonvulsant activity administered intra peritoneally to mouse at subcutaneous metrazol test; assay type: functional; conditions: sc
[5] = Anti convulsant activity administered intra peritoneally to mouse for toxicity at 4 hr with dose of 300 mg/kg; 0/2= No of animals exhibiting toxicity /No of animals tested; assay type: organism-based; parameters: dose 300 mg/kg; conditions: in vivo, ip
[6] = Anti convulsant activity administered intra peritoneally to mouse for toxicity at 4 hr with dose of 30 mg/kg; 0/2= No of animals exhibiting toxicity /No of animals tested; assay type: organism-based; parameters: dose 30 mg/kg; conditions: in vivo, ip
[7] = Anti convulsant activity administered intra peritoneally to mouse for toxicity at 4 hr with dose of 100 mg/kg; 0/4= No of animals exhibiting toxicity /No of animals tested; assay type: organism-based; parameters: dose 100 mg/kg; conditions: in vivo, ip
[8] = Anti convulsant activity administered intra peritoneally to mouse for toxicity at 0.5 hr with dose of 30 mg/kg; 0/4= No of animals exhibiting toxicity /No of animals tested; assay type: organism-based; parameters: dose 30 mg/kg; conditions: in vivo, ip
[9] = Anti convulsant activity administered intra peritoneally to mouse for toxicity at 0.5 hr with dose of 100 mg/kg; 1/8= No of animals exhibiting toxicity /No of animals tested; assay type: organism-based; parameters: dose 100 mg/kg; conditions: in vivo, ip
Mus musculus [10] = assay: Anti convulsant activity administered intra peritoneally to mouse at maximal electroshock test at 4 hr after the drug administered with dose of 30 mg/kg; 0/1= No of animals protected /No of animals tested; assay type: functional
Mus musculus [11] = assay: Anti convulsant activity administered intra peritoneally to mouse at maximal electroshock test at 4 hr after the drug administered with dose of 100 mg/kg; 0/3= No of animals protected /No of animals tested; assay type: functional
Mus musculus [12] = assay: Anti convulsant activity administered intra peritoneally to mouse at maximal electroshock test at 4 hr after the drug administered with dose of 300 mg/kg; 1/1= No of animals protected /No of animals tested; assay type: functional
Mus musculus [13] = assay: Anti convulsant activity administered intra peritoneally to mouse for subcutaneous metrazol test at 4 hr after the drug administered with dose of 30 mg/kg; 0/1= No of animals protected /No of animals tested; assay type: functional; conditions: route intraperitoneal
Mus musculus [14] = assay: Anti convulsant activity administered intra peritoneally to mouse at maximal electroshock test at 0.5 hr after the drug administered with dose of 100 mg/kg; 0/3= No of animals protected /No of animals tested; assay type: functional
Mus musculus [15] = assay: Anti convulsant activity administered intra peritoneally to mouse at maximal electroshock test at 0.5 hr after the drug administered with dose of 300 mg/kg; 1/1= No of animals protected /No of animals tested; assay type: functional
Mus musculus [16] = assay: Anti convulsant activity administered intra peritoneally to mouse for subcutaneous metrazol test at 4 hr after the drug administered with dose of 100 mg/kg; 0/1= No of animals protected /No of animals tested; assay type: functional
Rattus norvegicus [17] = assay: Anticonvulsant activity after oral administration of 50 mg/kg dose after 1 hr in rats;+means 25% of the animals protected; assay type: functional, organism-based; parameters: dose 50 mg/kg
Procedure, shortened: (§1)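 Oral dosing of rats at a single dose, compound dissolved or suspended in 0.5% methylcellulose. Protection in the MES or scMet test checked 15 min, 30 min, 1 h, 2 h and 4 h after dosing. Scored as 25/50/75/100% of animals protected (+ to ++++), – for none.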

Rattus norvegicus [18] = assay: Anticonvulsant activity after oral administration of 50 mg/kg dose after 2 hr in rats; +++ means 75% of the animal is protected; assay type: functional, organism-based; parameters: dose 50 mg/kg; procedure, shortened: as §1
Rattus norvegicus [19] = assay: Anticonvulsant activity after oral administration of 50 mg/kg dose after 30 min in rats; ++ means 50% of the animal protected; assay type: functional, organism-based; parameters: dose 50 mg/kg
Procedure, shortened: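 Rats dosed orally with compound dissolved or suspended in 0.5% methylcellulose (0.04 mL per 10 g body weight). Anticonvulsant protection (MES or scMet) and toxicity scored at 15 min, 30 min, 1 h, 2 h and 4 h after dosing. Graded in steps of 25% of animals protected or showing toxicity.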

Rattus norvegicus [20] = assay: Anticonvulsant activity after oral administration of 125 mg/kg dose after 30 min in rats;++ means 50% of the animals protected; assay type: functional, organism-based; parameters: dose 125 mg/kg; procedure, shortened: as §1
Mus musculus [21] = assay: Anti convulsant activity administered intra peritoneally to mouse for subcutaneous metrazol test at 4 hr with dose of 300 mg/kg; 0/1= No of animals protected /No of animals tested; assay type: functional
Mus musculus [22] = assay: Anti convulsant activity administered intra peritoneally to mouse for subcutaneous metrazol test at 0.5 hr with dose of 30 mg/kg; 0/1= No of animals protected /No of animals tested; assay type: functional
Mus musculus [23] = assay: Anti convulsant activity administered intra peritoneally to mouse for subcutaneous metrazol test at 0.5 hr with dose of 100 mg/kg; 0/1= No of animals protected /No of animals tested; assay type: functional
Mus musculus [24] = assay: Anti convulsant activity administered intra peritoneally to mouse for subcutaneous metrazol test at 0.5 h with dose of 300 mg/kg; 0/1= No of animals protected /No of animals tested; assay type: functional
[25] = Anti convulsant activity administered intra peritoneally to mouse for toxicity at 4 hr with dose of 300 mg/kg; 1/2= No of animals exhibiting toxicity /No of animals tested; assay type: organism-based; parameters: dose 300 mg/kg; conditions: in vivo, ip
[26] = Anti convulsant activity administered intra peritoneally to mouse for toxicity at 0.5 hr with dose of 100 mg/kg; 0/8= No of animals exhibiting toxicity /No of animals tested; assay type: organism-based; parameters: dose 100 mg/kg; conditions: in vivo, ip
[27] = Anti convulsant activity administered intra peritoneally to mouse for toxicity at 0.5 hr with dose of 300 mg/kg; 4/4= No of animals exhibiting toxicity /No of animals tested; assay type: organism-based; parameters: dose 300 mg/kg; conditions: in vivo, ip
Mus musculus [28] = assay: Anti convulsant activity administered intra peritoneally to mouse at maximal electroshock test at 4 hr after the drug administered with dose of 300 mg/kg; 0/1= No of animals protected /No of animals tested; assay type: functional
Mus musculus [29] = assay: Anti convulsant activity administered intra peritoneally to mouse at maximal electroshock test at 0.5 h after the drug administered with dose of 30 mg/kg; 0/1= No of animals protected /No of animals tested; assay type: functional
Rattus norvegicus [30] = assay: Anticonvulsant activity after oral administration of 30 mg/kg dose after 15 min in rats; + means 25% of the animals protected; assay type: functional, organism-based; parameters: dose 30 mg/kg; procedure, shortened: as §1
Mus musculus [31] = assay: Anti convulsant activity administered intra peritoneally to mouse for subcutaneous metrazol test at 0.5 hr with dose of 300 mg/kg; 1/1= No of animals protected /No of animals tested; assay type: functional
Rattus norvegicus [32] = assay: Anticonvulsant activity after oral administration of 30 mg/kg dose after 4 hr in rats; +means 25% of animals protected; assay type: functional, organism-based; parameters: dose 30 mg/kg; procedure, shortened: as §1

Row | SMILES | Toxicity [6] | Toxicity [7] | Toxicity [8] | Activity (Mus musculus [10]) | Activity (Mus musculus [11]) | Activity (Mus musculus [13]) | Activity (Mus musculus [14]) | Activity (Mus musculus [15]) | Activity (Mus musculus [16]) | Activity (Mus musculus [21]) | Activity (Mus musculus [22]) | Activity (Mus musculus [23]) | other results
1 | CC1(C)C(C(N)=O)C1(C)C |  |  |  |  |  |  |  |  |  |  |  |  | Activity (Rattus norvegicus [1]): 7.3; Activity (Mus musculus [2]): 1.7
2 | CCCC(CCC)C(=O)O [VALPROIC ACID] |  |  |  |  |  |  |  |  |  |  |  |  | ED50 (Rattus norvegicus [3]): 646 mg/kg; ED50 (Mus musculus [4]): 220 mg/kg
3 | CN(C)C(=O)NC(=O)C1C(C)(C)C1(C)C | 0 | 0 | 0 | 0 | 0 | 0 | 0 | 1 | 0 | 0 | 0 | 0 | Toxicity [5]: 0; Toxicity [9]: 1; Activity (Mus musculus [12]): 1; Activity (Rattus norvegicus [17]): 25% of the animals protected; Activity (Rattus norvegicus [18]): 25% of the animals protected; Activity (Rattus norvegicus [19]): 25% of the animals protected; Activity (Rattus norvegicus [20]): 25% of the animals protected; Activity (Mus musculus [24]): 0
4 | CC1(C)C(C(=O)NCCF)C1(C)C | 0 | 0 | 0 | 0 | 0 | 0 | 0 | 1 | 0 | 1 | 0 | 0 | Toxicity [25]: 1; Toxicity [26]: 0; Toxicity [27]: 4; Activity (Mus musculus [28]): 0; Activity (Mus musculus [29]): 0; Activity (Rattus norvegicus [30]): 25% of animals protected; Activity (Mus musculus [31]): 1; Activity (Rattus norvegicus [32]): 25% of animals protected
